Molecules are shown by their SMILES.

T1 sequence (Q05655 whole entry, the tested form may be a part): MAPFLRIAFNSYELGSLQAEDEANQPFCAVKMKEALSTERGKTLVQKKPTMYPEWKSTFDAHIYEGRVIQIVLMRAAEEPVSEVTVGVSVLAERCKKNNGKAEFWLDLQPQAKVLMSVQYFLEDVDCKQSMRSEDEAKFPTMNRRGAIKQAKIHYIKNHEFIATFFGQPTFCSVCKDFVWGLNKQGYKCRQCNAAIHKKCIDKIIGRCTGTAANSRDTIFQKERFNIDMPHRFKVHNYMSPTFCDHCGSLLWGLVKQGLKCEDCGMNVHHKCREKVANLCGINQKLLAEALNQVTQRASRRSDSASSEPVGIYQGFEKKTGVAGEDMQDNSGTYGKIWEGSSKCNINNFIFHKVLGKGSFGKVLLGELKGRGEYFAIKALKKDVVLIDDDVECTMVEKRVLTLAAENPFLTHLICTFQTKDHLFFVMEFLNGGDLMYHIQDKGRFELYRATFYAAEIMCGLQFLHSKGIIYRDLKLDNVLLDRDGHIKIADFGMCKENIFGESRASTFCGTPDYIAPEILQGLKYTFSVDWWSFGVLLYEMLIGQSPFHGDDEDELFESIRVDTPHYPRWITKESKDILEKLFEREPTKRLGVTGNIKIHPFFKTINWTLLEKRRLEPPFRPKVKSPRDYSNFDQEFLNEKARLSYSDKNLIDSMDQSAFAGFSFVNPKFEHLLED

The first series relates to PC-3. As to the kind of experiment: Growth inhibition of human PC3 cells after 48 hrs by sulforhodamine B assay. It is filed as functional. As to conditions: PC-3, 48 h. The procedure, abridged: (§1)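 Yamori 39-line human cancer panel, NCI method with modifications. Cells plated in RPMI 1640 plus 5% FBS, attached overnight, then exposed 48 h to compound at 10^-8, 10^-7, 10^-6, 10^-5 and 10^-4 M. Sulforhodamine B staining read at 525 nm; % growth = 100[(T−T0)/(C−T0)] from duplicate-point averages, with T0 the time-zero absorbance. GI50 is the concentration giving 50.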
Turning to `COc1cccc(CCCC[C@@H]2C[C@@H]3C[C@@]4(O[C@H](CCC4(C)C)CC(=O)O[C@@H](CO)CC(=O)O3)O2)c1`, the concentration for 50% growth inhibition (GI50) is 12 µM.

The next series has as its system MCF7. As to the kind of experiment: Growth inhibition of human MCF7 cells after 48 hrs by sulforhodamine B assay. The following applies: MCF7, 48 h. It is filed as functional. Summed up: as §1
(In SRB staining, fixed cells bind dye roughly in proportion to their protein.)
`COc1cccc(CCCC[C@@H]2C[C@@H]3C[C@@]4(O[C@H](CCC4(C)C)CC(=O)O[C@@H](CO)CC(=O)O3)O2)c1`: the GI50 was 16.2 µM.

Another series concerns HT-29. As to the kind of experiment: Growth inhibition of human HT-29 cells after 48 hrs by sulforhodamine B assay. It is filed as functional. The following applies: HT-29, 48 h. Summed up: as §1
Consider `COc1cccc(CCCC[C@@H]2C[C@@H]3C[C@@]4(O[C@H](CCC4(C)C)CC(=O)O[C@@H](CO)CC(=O)O3)O2)c1`, for which it took 11.2 µM to inhibit growth by half (GI50).

The test system of the next series is Human gammaherpesvirus 4. In words: Induction of EBV-early antigen expressed in human Raji cells at 10^-7 M after 48 hrs by immunofluorescence assay relative to control. It is filed as organism-based. The following applies: human gammaherpesvirus 4, raji, 0.1 µM. The procedure, abridged:
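Raji B-lymphoblastoid cells (5 × 10^5/mL) in RPMI 1640 with 10% FBS, with 4 mM sodium n-butyrate as synergist and test compound at 10^-7 or 10^-6 M (final DMSO 0.4%). Incubated 48 h at 37 °C under 5% CO2. Smears were stained by indirect immunofluorescence using NPC patient serum and FITC anti-human IgG. At least 500 cells counted; % EA-positive recorded; n = 3, SEM.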
`COc1cccc(CCCC[C@@H]2C[C@@H]3C[C@@]4(O[C@H](CCC4(C)C)CC(=O)O[C@@H](CO)CC(=O)O3)O2)c1` registered an Activity of 2.6%.

The next series has as its system NCI-H23. As to the kind of experiment: Growth inhibition of human NCI-H23 cells after 48 hrs by sulforhodamine B assay. It is filed as functional. As to conditions: NCI-H23, 48 h. The procedure, abridged:
as §1
`COc1cccc(CCCC[C@@H]2C[C@@H]3C[C@@]4(O[C@H](CCC4(C)C)CC(=O)O[C@@H](CO)CC(=O)O3)O2)c1`: it took 13.5 µM to inhibit growth by half (GI50). That is a double-digit micromolar value.

Another series concerns NCI-H460. As to the kind of experiment: Growth inhibition of human NCI-H460 cells after 48 hrs by sulforhodamine B assay. It is filed as functional. As to conditions: NCI-H460, 48 h. The procedure, abridged: as §1
`COc1cccc(CCCC[C@@H]2C[C@@H]3C[C@@]4(O[C@H](CCC4(C)C)CC(=O)O[C@@H](CO)CC(=O)O3)O2)c1` had a GI50 of 2.57 µM.

The next series deals with OVCAR-3. In words: Growth inhibition of human OVCAR3 cells after 48 hrs by sulforhodamine B assay. It is filed as functional. The following applies: OVCAR-3, 48 h. The procedure, abridged: as §1
As for `COc1cccc(CCCC[C@@H]2C[C@@H]3C[C@@]4(O[C@H](CCC4(C)C)CC(=O)O[C@@H](CO)CC(=O)O3)O2)c1`, growth was halved (GI50) at 12.6 µM.

Tested on in a further series: not listed separately
In words: Cytotoxicity against human Raji cells assessed as cell viability at 10^-6 M. As to conditions: read-out: Activity. It is filed as cell-based.
`COc1cccc(CCCC[C@@H]2C[C@@H]3C[C@@]4(O[C@H](CCC4(C)C)CC(=O)O[C@@H](CO)CC(=O)O3)O2)c1`: the viability at 1 µM is 60%.

Another series has as its target T1, Protein kinase C delta type (Homo sapiens, UniProt Q05655). As to the kind of experiment: Inhibition of [3H]PDBu binding to PKCdelta-C1A domain peptide (unknown origin).
Conditions: not given
Summed up: (§2)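 Competitive [3H]PDBu binding used 14 or 40 nM PKCδ C1 peptide and 20 nM [3H]PDBu (19.6 Ci/mmol), in 50 mM Tris-maleate (pH 7.4 at 4 °C) with 50 µg/mL phosphatidylserine, 3 mg/mL bovine γ-globulin and varied inhibitor concentrations. IC50 was taken as 50% inhibition of specific binding. Ki was derived by the Sharkey–Blumberg method.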
`COc1cccc(CCCC[C@@H]2C[C@@H]3C[C@@]4(O[C@H](CCC4(C)C)CC(=O)O[C@@H](CO)CC(=O)O3)O2)c1`: the Ki stood at 0.33 µM.

A further series concerns DU-145. As to the kind of experiment: Growth inhibition of human DU145 cells after 48 hrs by sulforhodamine B assay. It is filed as functional. The following applies: DU-145, 48 h. The procedure, abridged:
as §1
`COc1cccc(CCCC[C@@H]2C[C@@H]3C[C@@]4(O[C@H](CCC4(C)C)CC(=O)O[C@@H](CO)CC(=O)O3)O2)c1` showed a GI50 of 13.8 µM.

A further series deals with SNB-78. As to the kind of experiment: Growth inhibition of human SNB78 cells after 48 hrs by sulforhodamine B assay. It is filed as functional. The following applies: SNB-78, 48 h. Summed up: as §1
With `COc1cccc(CCCC[C@@H]2C[C@@H]3C[C@@]4(O[C@H](CCC4(C)C)CC(=O)O[C@@H](CO)CC(=O)O3)O2)c1`, the GI50 was 17.4 µM.

For another series, the system named is DMS-114. In words: Growth inhibition of human DMS114 cells after 48 hrs by sulforhodamine B assay. It is filed as functional. As to conditions: DMS-114, 48 h. The procedure, abridged:
as §1
The molecule `COc1cccc(CCCC[C@@H]2C[C@@H]3C[C@@]4(O[C@H](CCC4(C)C)CC(=O)O[C@@H](CO)CC(=O)O3)O2)c1` gave a GI50 of 11 µM.

The next series concerns A549. In words: Growth inhibition of human A549 cells after 48 hrs by sulforhodamine B assay. It is filed as functional. As to conditions: A549, 48 h. Summed up:
as §1
In the case of `COc1cccc(CCCC[C@@H]2C[C@@H]3C[C@@]4(O[C@H](CCC4(C)C)CC(=O)O[C@@H](CO)CC(=O)O3)O2)c1`, the 50% growth inhibitory concentration (GI50) was 4.9 µM.

The next series has as its system HCT-15. In words: Growth inhibition of human HCT15 cells after 48 hrs by sulforhodamine B assay. It is filed as functional. The following applies: HCT-15, 48 h. Summed up:
as §1
`COc1cccc(CCCC[C@@H]2C[C@@H]3C[C@@]4(O[C@H](CCC4(C)C)CC(=O)O[C@@H](CO)CC(=O)O3)O2)c1` showed a GI50 of 18.2 µM.

For another series, the system named is U-251. As to the kind of experiment: Growth inhibition of human U251 cells after 48 hrs by sulforhodamine B assay. As to conditions: U-251, 48 h. It is filed as functional. The procedure, abridged: as §1
The molecule `COc1cccc(CCCC[C@@H]2C[C@@H]3C[C@@]4(O[C@H](CCC4(C)C)CC(=O)O[C@@H](CO)CC(=O)O3)O2)c1` had a GI50 of 17 µM.

Tested on in a further series: not listed separately
As to the kind of experiment: Growth inhibition of human HBC4 cells after 48 hrs by sulforhodamine B assay. It is filed as functional. The following applies: HBC4, 48 h. Summed up:
as §1
On to `COc1cccc(CCCC[C@@H]2C[C@@H]3C[C@@]4(O[C@H](CCC4(C)C)CC(=O)O[C@@H](CO)CC(=O)O3)O2)c1`, for which growth was halved (GI50) at 1.7 µM. This lies in the single-digit micromolar range.

Tested on in another series: not listed separately
In words: Growth inhibition of human MKN1 cells after 48 hrs by sulforhodamine B assay. It is filed as functional. As to conditions: MKN-1, 48 h. Summed up: as §1
`COc1cccc(CCCC[C@@H]2C[C@@H]3C[C@@]4(O[C@H](CCC4(C)C)CC(=O)O[C@@H](CO)CC(=O)O3)O2)c1` gave a GI50 of 11.5 µM.

In another series the target is T1, Protein kinase C delta type. In words: Inhibition of [3H]PDBu binding to PKCdelta-C1B domain peptide (unknown origin).
Conditions: not given
The procedure, abridged:
as §2
Turning to `COc1cccc(CCCC[C@@H]2C[C@@H]3C[C@@]4(O[C@H](CCC4(C)C)CC(=O)O[C@@H](CO)CC(=O)O3)O2)c1`, the affinity, expressed as Ki, was 0.0097 µM.

Another series relates to St-4. As to the kind of experiment: Growth inhibition of human St-4 cells after 48 hrs by sulforhodamine B assay. It is filed as functional. As to conditions: St-4, 48 h. Summed up: as §1
`COc1cccc(CCCC[C@@H]2C[C@@H]3C[C@@]4(O[C@H](CCC4(C)C)CC(=O)O[C@@H](CO)CC(=O)O3)O2)c1` had a GI50 of 2.51 µM.

Tested on in the next series: not listed separately
As to the kind of experiment: Growth inhibition of human BSY1 cells after 48 hrs by sulforhodamine B assay. The following applies: BSY-1, 48 h. It is filed as functional. Summed up:
as §1
Molecule `COc1cccc(CCCC[C@@H]2C[C@@H]3C[C@@]4(O[C@H](CCC4(C)C)CC(=O)O[C@@H](CO)CC(=O)O3)O2)c1` gave a concentration for 50% growth inhibition (GI50) of 13.8 µM.

In a further series the test system is LOX IMVI. As to the kind of experiment: Growth inhibition of human LOXIMVI cells after 48 hrs by sulforhodamine B assay. It is filed as functional.
Conditions: not given
The procedure, abridged:
as §1
For `COc1cccc(CCCC[C@@H]2C[C@@H]3C[C@@]4(O[C@H](CCC4(C)C)CC(=O)O[C@@H](CO)CC(=O)O3)O2)c1`, it took 11 µM to inhibit growth by half (GI50). In other words, the double-digit micromolar range.

Tested on in the next series: not listed separately
As to the kind of experiment: Growth inhibition of human RXF631L cells after 48 hrs by sulforhodamine B assay. It is filed as functional. As to conditions: RXF 631, 48 h. The procedure, abridged:
as §1
The molecule `COc1cccc(CCCC[C@@H]2C[C@@H]3C[C@@]4(O[C@H](CCC4(C)C)CC(=O)O[C@@H](CO)CC(=O)O3)O2)c1` had a GI50 of 13.8 µM. This lies in the double-digit micromolar range.

The subject of the next series is OVCAR-4. In words: Growth inhibition of human OVCAR4 cells after 48 hrs by sulforhodamine B assay. It is filed as functional. The following applies: OVCAR-4, 48 h. Summed up: as §1
For the molecule `COc1cccc(CCCC[C@@H]2C[C@@H]3C[C@@]4(O[C@H](CCC4(C)C)CC(=O)O[C@@H](CO)CC(=O)O3)O2)c1`, the GI50 was 15.8 µM.

One may read the GI50 as the concentration that inhibits growth by half. A high value points to lower sensitivity of the cells. As a reminder, the Ki is a dissociation constant, usually derived from enzyme kinetics or from competition with a known ligand. A high value points to lower affinity.
